Published values of several laboratories.
Protocols differ between the studies behind these lines.
Organism: Mycolicibacterium smegmatis
Read-out: microbial growth

CC(C)=CCC/C(C)=C/CNC(=O)COC1C2CC3CC(C2)CC1C3 (stereo not shown)
MIC: 6.2 mg/L

NC[C@H]1O[C@@H](O[C@@H]([C@H](NCCCC(=O)NCc2ccc(N3CCC(Oc4ccc(OC(F)(F)F)cc4)CC3)cc2)C(N)=O)[C@H]2O[C@@H](n3ccc(=O)[nH]c3=O)C(O)C2O)[C@H](O)[C@@H]1O (stereo partly shown)
MIC (ATCC607): 0.2 mg/L

COC1C(C(OC2OC(C(=O)NC3CCCCNC3=O)=CC(O)C2O)C(N)=O)OC(n2ccc(=O)[nH]c2=O)C1OC (stereo not shown)
MIC (broth dilution; ATCC607): > 200 mg/L

CC(C)=CCC/C(C)=C/C[N+](C)(C)CCOC1C2CC3CC(C2)CC1C3.[I-] (stereo not shown)
MIC: 12 mg/L

COc1nc2ccc(Br)cc2cc1[C@@H](c1ccccc1)[C@@](O)(CCN(C)C)c1cccc2ccccc12
MIC: 0.03 mg/L

CN[C@@H]1[C@@H](O)[C@@H](O[C@@H]2[C@@H](O)[C@H](O[C@H]3O[C@H]([C@@H](C)O)[C@@H](O)[C@H](O)[C@H]3N)[C@@H](N)C[C@H]2N)OC[C@]1(C)O
MIC (broth dilution; 72 h): 8 mg/L

CC(C)CC=CC=CC(=O)NC(CC(N)=O)C(=O)NC1C(=O)NC(c2ccc(O)cc2)C(=O)NC(CCCN)C(=O)NC(C(C)O)C(=O)NC(c2ccc(O)cc2)C(=O)NC(c2ccc(O)cc2)C(=O)NC(C(C)O)C(=O)NC(Cc2ccccc2)C(=O)NC(CCCN)C(=O)NC(c2ccc(OC3OC(CO)C(O)C(O)C3OC3OC(CO)C(O)C(O)C3O)cc2)C(=O)NC(C(C)O)C(=O)NC(c2ccc(O)cc2)C(=O)NCC(=O)NC(CC(C)C)C(=O)NC(C)C(=O)NC(c2ccc(O)c(Cl)c2)C(=O)OC1C(N)=O (stereo not shown)
MIC (resazurin; ATCC607; 72 h): 3.25 mg/L

CC(C)=CCC/C(C)=C/CNCCOc1ccccc1
MIC: 12 mg/L

CO[C@H]1/C=C/O[C@@]2(C)Oc3c(C)c(O)c4c(O)c(c(/C=N/N5CCN(C)CC5)c(O)c4c3C2=O)NC(=O)/C(C)=C\C=C\[C@H](C)[C@H](O)[C@@H](C)[C@@H](O)[C@@H](C)[C@H](OC(C)=O)[C@@H]1C
MIC (resazurin; ATCC607; 72 h): 1.58 mg/L

Cc1ccc(-c2nc3ccc(C)cn3c2CC(=O)N(C)C)cc1
MIC (broth dilution): > 50 µM

COC1C(O)C(n2ccc(=O)[nH]c2=O)OC1C(OC1OC(C(=O)NC2CCCCNC2=O)=CC(O)C1O)C(N)=O (stereo not shown)
MIC (broth dilution; ATCC607): 6.5 mg/L

O=C(Nc1ncc([N+](=O)[O-])s1)c1ccccn1
MIC (agar dilution; MC^2155): 100 µM

O=C(Nc1ccc2c(c1)OC(F)(F)O2)Nc1ccc(Cl)c(C(F)(F)F)c1
MIC (MC2155): 6 µM
